Measured values taken from ChEMBL document CHEMBL1275298, “Synthesis and anti-inflammatory activity evaluation of some novel 6-alkoxy(phenoxy)-[1,2,4]triazolo[3,4-a]phthalazine-3-amine derivatives” (2010).
Activity calls are given as the source filed them. The rule behind the calls is not given here.

Columns and labels:
Mus musculus [1] = experiment: Antiinflammatory activity in mouse assessed as inhibition of xylene-induced ear edema at 100 mg/kg, ip after 0.5 hrs relative to control; assay type: functional; conditions: route intraperitoneal
In short: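 Kunming mice, 20-25 g, 10 per group. Freshly prepared DMSO solution given i.p. at 0.05 mL/20 g; vehicle-only (DMSO) controls. Xylene ear edema test run 0.5 h after dosing; mice killed 30 min after xylene, 7 mm plugs cut from treated and untreated ears, and edema taken as the plug weight difference. Reported as % edema reduction versus vehicle.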

Mus musculus [2] = experiment: Antiinflammatory activity in mouse assessed as inhibition of xylene-induced ear edema at 200 mg/kg, po administered 3 hrs before xylene challenge measured after 3 hrs post dose; assay type: functional
In short: (§1)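 Kunming mice, 20-25 g, 10 per group. Compound homogenized in 0.5% CMC-Na and given orally at 0.2 mL/10 g; vehicle controls got 0.5% CMC-Na. Xylene applied 1, 2, 3, 4, 5 or 24 h after dosing (3 h for 50 and 100 mg/kg). Killed 30 min later; 7 mm ear plugs weighed, treated minus untreated. Result given as % edema reduction versus CMC-Na controls.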

Mus musculus [3] = experiment: Antiinflammatory activity in mouse assessed as inhibition of xylene-induced ear edema at 200 mg/kg, po administered 24 hrs before xylene challenge measured after 3 hrs post dose; assay type: functional; in short: as §1
Mus musculus [4] = experiment: Antiinflammatory activity in mouse assessed as inhibition of xylene-induced ear edema at 50 mg/kg, po administered 3 hrs before xylene challenge measured after 3 hrs post dose; assay type: functional; in short: as §1
Mus musculus [5] = experiment: Antiinflammatory activity in mouse assessed as inhibition of xylene-induced ear edema at 200 mg/kg, po administered 4 hrs before xylene challenge measured after 3 hrs post dose; assay type: functional; in short: as §1
Mus musculus [6] = experiment: Antiinflammatory activity in mouse assessed as inhibition of xylene-induced ear edema at 200 mg/kg, po administered 1 hr before xylene challenge measured after 3 hrs post dose; assay type: functional; in short: as §1
Mus musculus [7] = experiment: Antiinflammatory activity in mouse assessed as inhibition of xylene-induced ear edema at 200 mg/kg, po administered 1 to 24 hrs before xylene challenge measured after 4 hrs post dose; assay type: functional, organism-based; parameters: dose 200 mg/kg; in short: as §1
Mus musculus [8] = experiment: Antiinflammatory activity in mouse assessed as inhibition of xylene-induced ear edema at 200 mg/kg, po administered 5 hrs before xylene challenge measured after 3 hrs post dose; assay type: functional; in short: as §1
Mus musculus [9] = experiment: Antiinflammatory activity in mouse assessed as inhibition of xylene-induced ear edema at 200 mg/kg, po administered 2 hrs before xylene challenge measured after 3 hrs post dose; assay type: functional; in short: as §1
Mus musculus [10] = experiment: Antiinflammatory activity in mouse assessed as inhibition of xylene-induced ear edema at 100 mg/kg, po administered 3 hrs before xylene challenge measured after 3 hrs post dose; assay type: functional; in short: as §1

Structure (SMILES): Cc1cccc(Oc2nn3c(N)nnc3c3ccccc23)c1
- inhibition in vivo at 100 mg/kg (Mus musculus [1]): 68%

Structure (SMILES): Nc1nnc2c3ccccc3c(Oc3ccc(Cl)cc3Cl)nn12
- inhibition in vivo at 100 mg/kg (Mus musculus [1]): 40.4%

Structure (SMILES): Nc1nnc2c3ccccc3c(Oc3ccccc3Cl)nn12
- inhibition in vivo at 200 mg/kg (Mus musculus [2]): 75%
- inhibition in vivo at 200 mg/kg (Mus musculus [3]): 8.24%
- inhibition in vivo at 50 mg/kg (Mus musculus [4]): 30.8%
- inhibition in vivo at 100 mg/kg (Mus musculus [1]): 81.2%
- inhibition in vivo at 200 mg/kg (Mus musculus [5]): 64.1%
- inhibition in vivo at 200 mg/kg (Mus musculus [6]): 52.7%
- inhibition (Mus musculus [7]): Active
- inhibition in vivo at 200 mg/kg (Mus musculus [8]): 57.2%
- inhibition in vivo at 200 mg/kg (Mus musculus [9]): 59%
- inhibition in vivo at 100 mg/kg (Mus musculus [10]): 46.7%

Structure (SMILES): CCCCCCOc1nn2c(N)nnc2c2ccccc12
- inhibition in vivo at 100 mg/kg (Mus musculus [1]): 39.5%

Structure (SMILES): Cc1ccc(Oc2nn3c(N)nnc3c3ccccc23)cc1
- inhibition in vivo at 100 mg/kg (Mus musculus [1]): 52.7%

Structure (SMILES): CCCCOc1nn2c(N)nnc2c2ccccc12
- inhibition in vivo at 100 mg/kg (Mus musculus [1]): 67.6%

Structure (SMILES): CCCCCCCCOc1nn2c(N)nnc2c2ccccc12
- inhibition in vivo at 100 mg/kg (Mus musculus [1]): 58%

Structure (SMILES): Nc1nnc2c3ccccc3c(Oc3ccc(F)cc3)nn12
- inhibition in vivo at 100 mg/kg (Mus musculus [1]): 48.8%

Structure (SMILES): CC(C)Cc1ccc(C(C)C(=O)O)cc1 (centres undefined) [IBUPROFEN]
- inhibition in vivo at 200 mg/kg (Mus musculus [2]): 64.6%
- inhibition in vivo at 200 mg/kg (Mus musculus [3]): 13.2%
- inhibition in vivo at 100 mg/kg (Mus musculus [1]): 61.2%
- inhibition in vivo at 200 mg/kg (Mus musculus [5]): 36.3%
- inhibition in vivo at 200 mg/kg (Mus musculus [6]): 29.6%
- inhibition in vivo at 200 mg/kg (Mus musculus [8]): 23.4%
- inhibition in vivo at 200 mg/kg (Mus musculus [9]): 38.6%
- inhibition in vivo at 100 mg/kg (Mus musculus [10]): 26.9%

Structure (SMILES): Nc1ccccc1Oc1nn2c(N)nnc2c2ccccc12
- inhibition in vivo at 100 mg/kg (Mus musculus [1]): 38.4%

Structure (SMILES): Nc1ccc(Oc2nn3c(N)nnc3c3ccccc23)cc1
- inhibition in vivo at 200 mg/kg (Mus musculus [2]): 84.3%
- inhibition in vivo at 200 mg/kg (Mus musculus [3]): 18.9%
- inhibition in vivo at 50 mg/kg (Mus musculus [4]): 22.8%
- inhibition in vivo at 100 mg/kg (Mus musculus [1]): 83%
- inhibition in vivo at 200 mg/kg (Mus musculus [5]): 80.6%
- inhibition in vivo at 200 mg/kg (Mus musculus [6]): 60.5%
- inhibition in vivo at 200 mg/kg (Mus musculus [8]): 55.9%
- inhibition in vivo at 200 mg/kg (Mus musculus [9]): 81.3%
- inhibition in vivo at 100 mg/kg (Mus musculus [10]): 37.9%

Structure (SMILES): COc1ccc(Oc2nn3c(N)nnc3c3ccccc23)cc1
- inhibition in vivo at 100 mg/kg (Mus musculus [1]): 44%

Structure (SMILES): Nc1nnc2c3ccccc3c(Oc3cccc(Cl)c3)nn12
- inhibition in vivo at 100 mg/kg (Mus musculus [1]): 68.8%

Structure (SMILES): Nc1nnc2c3ccccc3c(Oc3ccc(Cl)cc3)nn12
- inhibition in vivo at 100 mg/kg (Mus musculus [1]): 75%

Structure (SMILES): CCCCCCCOc1nn2c(N)nnc2c2ccccc12
- inhibition in vivo at 100 mg/kg (Mus musculus [1]): 65.7%

Structure (SMILES): Nc1cccc(Oc2nn3c(N)nnc3c3ccccc23)c1
- inhibition in vivo at 100 mg/kg (Mus musculus [1]): 68%

Structure (SMILES): Cc1ccccc1Oc1nn2c(N)nnc2c2ccccc12
- inhibition in vivo at 100 mg/kg (Mus musculus [1]): 68.3%

Structure (SMILES): CC(C)Oc1nn2c(N)nnc2c2ccccc12
- inhibition in vivo at 100 mg/kg (Mus musculus [1]): 39.4%

Structure (SMILES): Nc1nnc2c3ccccc3c(Oc3ccccc3)nn12
- inhibition in vivo at 100 mg/kg (Mus musculus [1]): 55%

Structure (SMILES): Nc1nnc2c3ccccc3c(Oc3ccc(Br)cc3)nn12
- inhibition in vivo at 100 mg/kg (Mus musculus [1]): 48.4%
